Test results from ChEMBL document CHEMBL1240449, “Tricyclononene carboxamide derivatives as novel anti-HIV-1 agents” (Eur J Med Chem, 2010).

Legend:
[1] = test system: Human immunodeficiency virus 1; assay: Antiviral activity against R5 tropic HIV1 BaL infected in human CEMx174 5.25M7 cells after 3 days by luciferase assay; format: functional, organism-based; details: Human immunodeficiency virus 1, BaL, CEMx174 5.25M7, 72 h
Outline: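 Compound at graded concentrations, in triplicate, preincubated with an equal volume of HIV-1 Bal (MOI 0.01) at 37 °C for 30 min. CEMx174 5.25M7 cells (5 × 10⁵/mL; CD4+, CXCR4+, CCR5+) were then added. After overnight culture the medium was replaced. On day 3 the cells were lysed and luciferase activity read. IC50 from percent inhibition by CalcuSyn.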

[2] = Selectivity index, CC50 for human CEMx174 5.25M7 cells to IC50 for R5 tropic HIV1 BaL; format: functional
Outline: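 Ratio of CC50 (XTT, CEMx174 5.25M7 cells, 4 days) to IC50 (HIV-1 Bal luciferase infection assay, day 3) in the same cell line.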

[3] = Cytotoxicity against human CEMx174 5.25M7 cells after 4 days by XTT assay; format: cell-based
Outline: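 Graded compound concentrations added to an equal volume of CEMx174 5.25M7 cells (5 × 10⁵/mL) and incubated 4 days at 37 °C. XTT (1 mg/mL) containing 0.02 mM PMS was added and absorbance read at 450 nm after 4 h. CC50 by CalcuSyn.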

[4] = molecular target: Human immunodeficiency virus type 1 integrase (Human immunodeficiency virus 1, UniProt Q7ZJM1); assay: Inhibition of HIV1 integrase after 1 hr
Outline: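 Integrase (F185K/C280S IN1-288, expressed in E. coli) assayed in wells coated with a donor DNA duplex substrate. Final read-out by alkaline phosphatase at 405 nm, after PBS-Tween washes and 1% BSA at 37 °C for 40 min. ABPS included as control. IC50 by CalcuSyn.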

Protease = Protease (Human immunodeficiency virus 1, UniProt Q9YQ12); assay: Inhibition of HIV1 recombinant protease
Outline: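 Recombinant HIV-1 protease, purified, in 0.1 mol/L sodium acetate pH 5.0 with 0.9 mol/L NaCl, 1 mmol/L DTT, 1 mmol/L EDTA and a fluorescent peptide substrate. Graded compound concentrations were preincubated in this buffer for 20 min at 37 °C, then enzyme was added to start the reaction. Percent inhibition and IC50 were calculated.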

[5] = molecular target: Human immunodeficiency virus type 1 reverse transcriptase (Human immunodeficiency virus 1, UniProt Q72547); assay: Inhibition of HIV1 reverse transcriptase after 1 hr by ELISA

Human immunodeficiency virus type 1 integrase, sequence (Q7ZJM1 whole entry): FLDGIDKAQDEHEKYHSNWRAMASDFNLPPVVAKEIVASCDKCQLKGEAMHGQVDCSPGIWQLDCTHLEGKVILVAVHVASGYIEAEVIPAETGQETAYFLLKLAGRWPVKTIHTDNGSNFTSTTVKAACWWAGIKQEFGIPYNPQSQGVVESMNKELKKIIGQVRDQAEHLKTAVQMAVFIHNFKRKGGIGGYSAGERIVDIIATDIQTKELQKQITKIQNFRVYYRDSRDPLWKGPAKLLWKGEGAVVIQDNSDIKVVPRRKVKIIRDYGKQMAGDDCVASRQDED
Protease, sequence (Q9YQ12 whole entry): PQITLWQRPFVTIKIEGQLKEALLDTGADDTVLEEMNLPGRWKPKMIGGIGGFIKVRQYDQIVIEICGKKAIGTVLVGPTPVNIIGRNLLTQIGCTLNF

SMILES	IC50 ([1]; read-out: IC50)	IC50 ([1]; read-out: pIC50 (converted))	IC50 [4]	IC50 (Protease)	IC50 [5]	Selectivity Index [2]	CC50 at 96 h [3]
O=C(NN1C(=O)[C@@H]2[C@@H]3C=C[C@@H]([C@H]4C[C@@H]34)[C@@H]2C1=O)c1ccc(C(F)(F)F)cc1 [TECOVIRIMAT]	> 200 µM	–	–	–	–	–	–
O=C(NN1C(=O)[C@@H]2C3C=CC(C4CC43)[C@@H]2C1=O)c1ccc(CNc2cccc(Cl)c2)cc1 (stereo partly drawn)	13.3 µM	13.2 µM	–	–	–	2.01	27.8 µM
Cc1ccc(-c2ccc3c(c2)C=C(C(=O)Nc2ccc(C[N+](C)(C)C4CCOCC4)cc2)CCC3)cc1.[Cl-]	0.05 µM	–	–	–	–	157.6	7.88 µM
Cc1nnc(C(C)C)n1-c1ccc(C(=O)NN2C(=O)C3C4C=CC(C5CC45)C3C2=O)cc1 (stereo not drawn)	> 185 µM	–	–	–	–	–	> 185 µM
O=C(N[C@H](C(=O)NN1C(=O)C2C3C=CC(C4CC34)C2C1=O)c1ccccc1)c1ccccc1 (stereo partly drawn)	155 µM	155 µM	–	–	–	>1.17	> 181 µM
Cc1ccc(C)n1-c1ccc(C(=O)NN2C(=O)C3C4C=CC(C5CC45)C3C2=O)cc1 (stereo not drawn)	7.8 µM	7.8 µM	–	–	–	0.45	3.54 µM
Cc1cccc(C)c1C(=O)N1CCC(C(=O)NN2C(=O)C3C4C=CC(C5CC45)C3C2=O)CC1 (stereo not drawn)	> 118 µM	–	–	–	–	–	> 118 µM
O=C(NN1C(=O)[C@@H]2C3C=CC(C4CC43)[C@@H]2C1=O)c1ccc(CN2CCN(c3ccncc3)C2=O)cc1 (stereo partly drawn)	> 165 µM	–	–	–	–	–	> 165 µM
O=C1C2C3C=CC(C4CC34)C2C(=O)N1CCC(=O)n1cnc2ccccc21 (stereo not drawn)	> 221 µM	–	–	–	–	–	> 221 µM
Cc1nc2ccccc2n1Cc1ccc(C(=O)NN2C(=O)[C@@H]3C4C=CC(C5CC54)[C@@H]3C2=O)cc1 (stereo partly drawn)	1.68 µM	1.68 µM	–	–	–	0.61	1.02 µM
CN(CCCN1C(=O)C2C3C=CC(C4CC34)C2C1=O)Cc1ccccc1 (stereo not drawn)	30.4 µM	30.4 µM	–	–	–	2.76	84 µM
CN1CCN(Cc2ccc(C(=O)NN3C(=O)[C@@H]4C5C=CC(C6CC65)[C@@H]4C3=O)cc2)CC1 (stereo partly drawn)	82.8 µM	82.8 µM	–	–	–	–	–

The next lines start with results.

IC50 ([1]; read-out: IC50)	IC50 ([1]; read-out: pIC50 (converted))	IC50 [4]	IC50 (Protease)	IC50 [5]	SMILES	Selectivity Index [2]	CC50 at 96 h [3]
89.4 µM	89.3 µM	–	–	–	O=C(N[C@@H](Cc1ccccc1)C(=O)NN1C(=O)C2C3C=CC(C4CC34)C2C1=O)c1ccccc1 (stereo partly drawn)	–	–
17.1 µM	17.1 µM	–	–	–	O=C(NN1C(=O)[C@@H]2C3C=CC(C4CC43)[C@@H]2C1=O)c1ccc(CN(Cc2ccccc2)c2ccccc2)cc1 (stereo partly drawn)	1.51	25.5 µM
31.4 µM	31.5 µM	–	–	–	O=C(NN1C(=O)[C@@H]2C3C=CC(C4CC43)[C@@H]2C1=O)c1ccc(COc2ccc(F)cc2)cc1 (stereo partly drawn)	0.94	29.7 µM
57.2 µM	57.1 µM	–	–	–	CCN(Cc1ccc(C(=O)NN2C(=O)[C@@H]3C4C=CC(C5CC54)[C@@H]3C2=O)cc1)c1ccccc1 (stereo partly drawn)	1	57 µM
0.41 µM	0.41 µM	> 228 µM	> 114 µM	> 457 µM	O=C(NN1C(=O)[C@@H]2C3C=CC(C4CC43)[C@@H]2C1=O)c1ccc(Cn2cnc3ccccc32)cc1 (stereo partly drawn)	291.68	120 µM
13.2 µM	13.2 µM	–	–	–	CC(C)CN(Cc1ccc(C(=O)NN2C(=O)[C@@H]3C4C=CC(C5CC54)[C@@H]3C2=O)cc1)c1ccccc1 (stereo partly drawn)	2.48	32.7 µM
5.7 µM	5.7 µM	–	–	–	O=C(Nc1ccccc1)c1ccc(CN2C(=O)C3C4C=CC(C5CC45)C3C2=O)cc1 (stereo not drawn)	7.72	44 µM
